# tolC growth inh: growth inhibitors of E. coli BW25113 tolC mutant. OD615. growth inhibition, % at 10 µM (by protocol). 65,000 tested, 2.2% active. AID 573;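 active means growth inhibition at or above a cutoff equal to the mean over every tested compound plus 3 SD, cut at about 60% in these data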;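 further: growth measured after 20 h incubation at 37 °C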
#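 System: E. coli ΔtolC::kan strain BW25113; Buffer or medium: LB broth supplemented with 50 µg/mL kanamycin; Compound: 10 µM final, single dose; Incubation: bacterial growth with compound for 20 h at 37 °C; Signal: A615 absorbance measurement; Evaluation: growth inhibition in percent.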
# PostGolgi yeast: growth inhibition of a yeast mutant, post-Golgi transport screen; post-Golgi transport phenotypic cell assay; inhibition, % at 10 µM; 98,000 tested, 0.9% active; AID 739;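 further: yeast cells grown in 1536-well plates; yeast grown about 18 h at 30C before absorbance read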
# Ecoli WT expand: E. coli BW25113 growth inhibition, expanded screen; OD600 absorbance; growth inhibition, % at 100 µM; 98,000 tested, 0.15% active; AID 710;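 active means growth inhibition above about 50% at one test dose, limit read from the data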;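 further: growth measured after 20 h incubation at 37 °C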
# PostGolgi ctrl: growth of the yeast control strain, post-Golgi counter-screen; efflux-deficient yeast background strain, growth absorbance A615, 16 h; inhibition, % at 10 µM; 98,000 tested, 5% active; AID 738
# * marks the source's active call; other numbers are inactive results; . = no result shown. An excerpt weighted towards active compounds, which were near 6.3% of everything screened. Unless noted, no stated cut-off is given here; in the data, active means inhibition above about 30%; inactive means the rest.
SMILES,tolC growth inh,PostGolgi yeast,Ecoli WT expand,PostGolgi ctrl
CCCCn1c(NC(=O)CC)c(C#N)c2nc3ccccc3nc21,20.2,9.3,-11.0,7.6
CCN(CC)c1nc(N)nc(N(c2ccccc2)c2ccccc2)n1,.,-8.4,-2.0,53.3*
CC(C)CCn1c(SCc2ccc(Cl)cc2)nc2c1c(=O)[nH]c(=O)n2C,-0.6,15.4,-17.0,19.3
CC(=O)c1ccc(N2CCN(c3ncc(C(F)(F)F)cc3Cl)CC2)cc1,.,0.2,-8.0,19.4
CC(C)OCCCNc1ncnc2c1[nH]c1ccccc12,100.0*,17.1,16.0,6.9
CCc1nc(SCC(=O)N2CCC(Cc3ccccc3)CC2)c2c(=O)n(C)c(=O)n(C)c2n1,.,19.1,-6.0,40.0*
CC(C)c1nnc(NC(=O)CC(=O)Nc2ccccc2C(=O)O)s1,-4.1,3.8,5.0,-0.6
O=C(NCc1cccs1)c1cc(C2CC2)on1,.,-6.1,3.0,1.7
O=S(=O)(NC12CC3CC(CC(C3)C1)C2)c1ccc(F)cc1,.,-4.9,-1.0,31.1*
COc1ccc(C2C(C#N)=C3NC(=O)c4c(sc5c4CCCCC5)N3C3=C2C(=O)CC(C)(C)C3)cc1 (stereo unspecified),.,7.3,-5.0,35.8*
COc1ccc(-n2c(SCC(=O)Nc3ccc4c(c3)OCO4)nc3ccccc3c2=O)cc1,16.8,-2.8,-14.0,54.0*
Cn1c(NC(=O)c2ccccc2)c(-c2ccccn2)c(=O)c2ccccc21,.,7.6,-7.0,-1.8
Cc1cc2nc(C)n(CCCNC(=O)Nc3ccc(F)cc3)c2cc1C,.,8.8,6.0,-10.1
CCOc1ccc(C(=O)NCc2cccnc2)cc1,-9.2,-0.8,9.0,9.5
CCn1c(/C=C/N(C)c2ccccc2)[n+](CC)c2ccc(Cl)cc21,.,18.0,11.0,-0.3
Cc1cc(NC(=O)c2c(F)cccc2F)n(-c2nc3ccccc3[nH]2)n1,.,-0.7,-7.0,30.0*
CN1CCc2c(sc3c2c(=O)n(-c2ccccc2)c2nnc(SCc4ccccc4F)n32)C1,-4.5,.,.,.
Cc1ccc(C(=O)N(Cc2nc(-c3ccc(C)cc3)no2)C(C)C)cc1,-2.5,-0.3,-5.0,7.5
CCOc1ccc(Nc2nc(N3CCCCC3)nc(N3CCCCC3)n2)cc1,.,26.5,-13.0,3.9
O=C(OCC(=O)N1CCN(C(=O)c2ccco2)CC1)c1ccccc1OCc1ccccc1,19.2,-1.4,-5.0,-1.6
CCOC(=O)C1CCN(C(=O)CCc2c(C)nc3cc(-c4ccccc4)nn3c2C)CC1,.,-11.1,-1.0,22.0
CCC(=O)c1ccc(N2CCN(C(=O)COc3ccc(F)cc3)CC2)c(F)c1,28.8,-10.2,-3.0,31.2*
Clc1cc(Cl)c(OCc2nc(-c3ccccn3)no2)cc1Cl,-2.7,2.5,-13.0,13.3
CCn1c2ccccc2c2nc3cc(OC)c(OC)cc3nc21,1.7,23.5,-15.0,23.7
Cc1ccc(SCCCn2cnc3ccccc3c2=O)cc1,.,3.3,11.0,26.4
SMILES,tolC growth inh,PostGolgi yeast,Ecoli WT expand,PostGolgi ctrl
CCOc1cc(S(=O)(=O)N2CCC(C(N)=O)CC2)ccc1F,.,0.5,3.0,-3.6
O=C(O)c1ccccc1OCCOc1ccccc1C(=O)O,-12.8,-8.2,8.0,43.8*
Cc1cc(Nc2ccccc2)n(-c2ccccc2)n1,11.5,-8.5,4.0,25.1
Fc1ccc(CSc2nsc(SCc3ccc(F)cc3)n2)cc1,.,-2.2,7.0,7.3
Cc1ccc(-c2[nH]nc(N)c2N=Nc2ccccc2C)cc1,.,53.6*,1.0,62.9*
Cc1cccc(S(=O)(=O)Nc2cccc(-c3cn4ccsc4n3)c2)c1,30.1,11.7,-10.0,46.1*
Cc1cc(NC(=O)c2ccccc2F)n(-c2nc3ccccc3[nH]2)n1,16.5,-3.3,-8.0,17.2
Cc1nc2ccc(S(=O)(=O)c3ccc4nc(C)[nH]c4c3)cc2[nH]1,.,6.7,8.0,3.4
COc1ccc(-n2nnnc2SCC(=O)Nc2ccc3c(c2)OCCO3)cc1OC,3.6,4.1,-4.0,7.1
Cc1cc(C(=O)CSc2n[nH]c(-c3ccccc3F)n2)c(C)n1Cc1cccs1,.,1.3,-22.0,33.5*
COc1ccc(C(=O)NN(C)c2nc(-c3ccccc3)nnc2C(F)(F)F)cc1,.,2.3,-5.0,35.2*
Cc1ccc(C(C(=O)NC2CCCC2)N(Cc2cccs2)C(=O)CNC(=O)c2cccs2)o1 (stereo unspecified),65.8*,-4.2,-11.0,9.3
Cc1ccc(NC(=O)c2cccc(Cl)c2)nc1,-12.9,-0.9,4.0,8.4
COc1cc(OC)cc(C(=O)N[C@H](C(=O)NC23CC4CC(CC(C4)C2)C3)C(C)C)c1,.,47.2*,-13.0,28.5
Cc1cccc(C)c1NC(=O)C(c1cccs1)N(Cc1ccco1)C(=O)Cn1nnc2ccccc21 (stereo unspecified),64.3*,-3.6,-12.0,17.6
CCCCOC(=O)CSc1nnc(-c2ccc(Cl)cc2Cl)o1,73.4*,-0.9,11.0,15.8
NC(=O)c1ccsc1NC(=O)C1CCCN1S(=O)(=O)c1ccc(Cl)cc1 (stereo unspecified),18.1,-6.9,7.0,35.7*
CN1C(=S)SC(N(O)C(=O)NC2CCCCC2)C1(C)C (stereo unspecified),-8.3,5.0,1.0,4.1
CCOC(=O)COc1c(OC)cc(Cl)cc1C1NC(=O)NC(C)=C1C(C)=O (stereo unspecified),-7.9,-2.0,5.0,1.5
CC(C)N(Cc1nc(-c2ccc(Cl)cc2)no1)C(=O)CCCN1C(=O)c2ccccc2C1=O,-7.3,3.4,-18.0,40.3*
CCCCCn1c(CN2CCN(c3cc(Cl)ccc3C)CC2)nc2c1c(=O)[nH]c(=O)n2C,1.8,-1.6,3.0,55.8*
CCCCCn1c(Sc2nc3ccccc3s2)nc2c1c(=O)[nH]c(=O)n2C,23.7,1.5,-7.0,34.7*
O=S(=O)(Nc1ccc2oc(-c3ccccc3)nc2c1)c1ccccc1,100.0*,-0.1,-4.0,32.7*
Cc1c(C)c2cc(Cl)c(OCc3nn[nH]n3)cc2oc1=O,13.7,-2.9,0.0,1.1
CCCSc1nnc2n(C)c(=O)c3c4c(sc3n12)CCC4,7.9,3.6,1.0,3.4
SMILES,tolC growth inh,PostGolgi yeast,Ecoli WT expand,PostGolgi ctrl
Clc1ccc(OCc2nnc(-c3ccccc3Br)o2)cc1,62.7*,-9.9,3.0,28.7
Cc1cccc(N2CCN(C(=O)Cn3cccc3)CC2)c1C,14.1,4.0,6.0,8.3
Cc1ccc(C(=O)c2cc3ccccc3o2)cc1,.,-0.5,5.0,3.1
Cc1c(C(=O)N2CCN(S(C)(=O)=O)CC2)oc2ccccc12,2.4,-8.0,7.0,34.0*
Cc1ccc(NC(=O)Cn2c(=O)oc3cc(S(=O)(=O)N4CCC(C)CC4)ccc32)cc1C,.,-2.4,-4.0,-4.3
O=C(Nc1ccccc1N1CCCCC1)c1ccco1,.,2.0,11.0,33.2*
Cc1cc(NS(=O)(=O)c2ccc(NC(=O)c3cc(-c4cccnc4)nc4ccc(Cl)cc34)cc2)no1,.,-6.1,-3.0,34.9*
CC(C)NC(=O)c1ccc2c(c1)nnn2C,-11.0,0.9,5.0,44.7*
Cc1ccc(OC(=O)c2ccc(N3CCOCC3)c([N+](=O)[O-])c2)cc1,.,-22.4,-6.0,38.1*
O=c1oc2ccccc2n1CCc1ccccc1,-5.5,7.0,6.0,18.9
Cc1cc(C)nc(N(C#N)Cc2cccc3ccccc23)n1,.,1.9,-4.0,26.5

# Source: PubChem
